Active and inactive are the calls of the source. No cut-off for these calls is given here.
Experiments:
[1] = Antiproliferative activity against human MCF7 cells after 72 hrs by MTT assay; type: functional, cell-based; conditions: MCF7, 72 h
How it was run: (§1)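 Tumour cells were grown as monolayers in DMEM with 10 % FBS, 2 mM L-glutamine, penicillin and streptomycin at 37 °C under 5 % CO₂. Tenfold dilutions from 10^-8 to 10^-4 M were applied for 72 h, followed by MTT read at 570 nm. IC50 came from linear regression of percentage growth; at least two experiments, quadruplicate points.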

[2] = Antiproliferative activity against human H460 cells after 72 hrs by MTT assay; type: functional, cell-based; conditions: NCI-H460, 72 h
How it was run: as §1, with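 “CO₂. They were seeded at 3×10^4 cells/mL (HCT 116, H460) or 5×10^4 cells/mL (MCF-7).” for “CO₂.”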

[3] = Antiproliferative activity against human HCT116 cells after 72 hrs by MTT assay; type: functional, cell-based; conditions: HCT-116, 72 h; how it was run: as §1
[4] = Antiproliferative activity against human shGFP-fused HMLE cells after 72 hrs by MTT assay; type: cell-based
How it was run: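 HMLE-shGFP cells were kept in a 1:1 mix of DMEM + 10 % FBS with insulin, hydrocortisone and HuMEC medium at 37 °C, 5 % CO₂. Agents were given as tenfold dilutions from 10^-8 to 10^-4 M for 72 h, then MTT absorbance was read at 570 nm. IC50 was interpolated by linear regression of percentage growth; at least two experiments, each point in quadruplicate.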

[5] = Binding affinity to duplex calf thymus DNA assessed as change in melting temperature at drug/DNA ratio of 0.05 by spectrophotometric analysis
[6] = Binding affinity to 0.5 to 480 uM of duplex […] (unknown origin) at 0.5 to 540 uM by fluorescence spectroscopic analysis
How it was run: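 Fluorescent compounds at 10 μM in BPE buffer (pH 7.1) were measured with and without rising calf-thymus DNA. Emission was scanned from 400 to 700 nm. K_sv was taken as the slope of the Stern–Volmer plot F₀/F = 1 + K_sv[ct-DNA].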

[7] = Binding affinity to radiolabeled 265bp DNA (unknown origin) at 0.5 to 50 uM by DNase 1 footprinting analysis
[8] = Binding affinity to duplex calf thymus DNA assessed as hypsochromic shift at 20 uM by UV/visible spectroscopic analysis
How it was run: (§2)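 Compound at 20 μM in BPE buffer (pH 7.1) was titrated with calf-thymus DNA at 1–140 μM in a 10 mm quartz cuvette. Spectra were recorded from 240 to 480 nm against a reference cuvette holding DNA at the same concentration.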

[9] = Binding affinity to duplex calf thymus DNA assessed as change in melting temperature at drug/DNA ratio of 0.1 by spectrophotometric analysis
[10] = Binding affinity to duplex calf thymus DNA assessed as induction of negative circular dichroic signal at 1 to 60 uM by circular dichroism analysis
How it was run: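 Calf-thymus DNA at 50 μM was incubated in BPE buffer with or without compound at 1, 5, 10, 20, 30, 40, 50 and 60 μM. CD spectra were recorded from 480 to 230 nm in a 10 mm cell at 20 °C. The compound alone at 60 μM was checked for intrinsic CD.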

[11] = Binding affinity to duplex calf thymus DNA assessed as bathochromic shift at 20 uM by UV/visible spectroscopic analysis; how it was run: as §2
Escherichia coli = assay: Binding affinity to negatively supercoiled pUC19 DNA assessed as DNA intercalation by measuring generation of positively supercoiled DNA up to 50 uM preincubated for 15 mins followed by human DNA topoisomerase 1 addition measured after 30 mins by agarose gel electrophoresis
How it was run: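 Supercoiled pUC19 plasmid was treated with human topoisomerase I, alone or with compound, and topoisomers were resolved by agarose gel electrophoresis. Poisoning, seen as nicked plasmid, was assessed on ethidium bromide-containing agarose gels at up to 100 μM compound.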

[12] = Binding affinity to duplex calf thymus DNA assessed as change in melting temperature at drug/DNA ratio of 0.25 by spectrophotometric analysis
[13] = Binding affinity to duplex calf thymus DNA assessed as change in melting temperature at drug/DNA ratio of 0.5 by spectrophotometric analysis
How it was run: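 Calf-thymus DNA at 20 μM was heated with or without compound at 10 or 20 μM (drug/base-pair ratio 0.5 or 1) in BPE buffer (6 mM Na₂HPO₄, 2 mM NaH₂PO₄, 1 mM EDTA, pH 7.1). A260 was read every minute from 20 to 100 °C, rising 1 °C per min, and ΔTm was derived.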

Row | ΔTm [5] [°C] | Activity [6] | Activity [7] | Activity [8] | ΔTm [9] [°C] | Activity [10] | Activity [11] | inhibition (Escherichia coli) | ΔTm [12] [°C] | ΔTm [13] [°C] | Compound | IC50 ([1]; read-out: IC50) [µM] | IC50 ([1]; read-out: pIC50 (converted)) [µM] | IC50 ([2]; read-out: IC50) [µM] | IC50 ([2]; read-out: pIC50 (converted)) [µM] | IC50 ([3]; read-out: IC50) [µM] | IC50 ([3]; read-out: pIC50 (converted)) [µM] | IC50 [4] [µM]
1 |  |  |  |  |  |  |  |  |  |  | CC1CN(c2ccc3c(N4CC(C)NC(C)C4)c(C#N)c4nc5ccccc5n4c3c2)CC(C)N1 (stereo unspecified) | 1 | 1 | 0.8 | 0.8 | 0.4 | 0.4 | 0.2
2 | 2.1 | Active | Active | Active | 20.7 | Active | Active | Active |  |  | C[N+]1(C)CCN(c2ccc3c(N4CC[N+](C)(C)CC4)c(C#N)c4nc5ccccc5n4c3c2)CC1 | > 100 | 500 | > 100 | 500 | > 100 | > 100 | 
3 |  |  |  |  |  |  |  |  |  |  | CC(C)CNc1ccc2c(NCC(C)C)c(C#N)c3nc4ccccc4n3c2c1 | 2 | 2 | 3 | 3 | 2 | 2 | 
4 |  |  |  |  |  |  |  |  |  |  | CC1CN(c2c(C#N)c3nc4ccccc4n3c3ccccc23)CC(C)N1 (stereo unspecified) | 6 | 6 | 4 | 4 | 3 | 3 | 3
5 |  |  |  |  |  |  |  |  |  |  | CCN(CC)c1ccc2c(N(CC)CC)c(C#N)c3nc4ccccc4n3c2c1 | 22 | 22 | 25 | 25 | 16 | 16 | 
6 |  |  |  |  |  |  |  |  |  |  | CCCCNc1ccc2c(NCCCC)c(C#N)c3nc4ccccc4n3c2c1 | 5 | 5 | 4 | 4 | 7 | 7 | 
7 |  |  |  |  |  |  |  |  |  |  | CC(C)CCNc1ccc2c(NCCC(C)C)c(C#N)c3nc4ccccc4n3c2c1 | 2 | 2 | 5 | 5 | 6 | 6 | 6
8 |  | Active | Active | Active | 5.1 | Active | Active | Active | 15.9 | 20.1 | N#Cc1c(N2CCNCC2)c2ccc(N3CCNCC3)cc2n2c1nc1ccccc12 | 1 | 1 | 4 | 4 | 1.5 | 1.5 | 2
9 |  |  |  |  |  |  |  |  |  |  | CC(C)Nc1ccc2c(NC(C)C)c(C#N)c3nc4ccccc4n3c2c1 | 7 | 7 | 21 | 21 | ≥ 10 | 10 | 
10 |  |  |  |  |  |  |  |  |  |  | COc1cc([C@@H]2c3cc4c(cc3[C@@H](O[C@@H]3O[C@@H]5CO[C@@H](C)O[C@H]5[C@H](O)[C@H]3O)[C@H]3COC(=O)[C@H]23)OCO4)cc(OC)c1O [ETOPOSIDE] | 1 |  | 0.1 |  | 5 |  | 0.4
11 |  |  |  |  |  |  |  |  |  |  | CC(C)Nc1c(C#N)c2nc3ccccc3n2c2ccccc12 | 20 | 20 | 5 | 5 | 13 | 13 | 
12 |  |  |  |  |  |  |  |  |  |  | CC(C)CCNc1c(C#N)c2nc3ccccc3n2c2ccccc12 | 4 | 4 | 2 | 2 | 5 | 5 | 
13 |  |  |  |  |  |  |  |  |  | 0.7 | N#Cc1c(N2CCCCC2)c2ccc(N3CCCCC3)cc2n2c1nc1ccccc12 | 10 | 10 | 15 | 15 | 11 | 11 | 
14 |  |  |  |  |  |  |  |  |  |  | CCCCCCNc1ccc2cc(C#N)c3nc4ccccc4n3c2c1 | 5 | 5 | 5 | 5 | 5 | 5 | 
15 |  |  |  |  |  |  |  |  |  |  | CC(C)Nc1ccc2cc(C#N)c3nc4ccccc4n3c2c1 | 0.7 | 0.7 | 2 | 2 | 0.8 | 0.8 | 1
16 |  |  |  |  |  |  |  |  |  |  | CC(C)CCNc1ccc2cc(C#N)c3nc4ccccc4n3c2c1 | 2 | 2 | 4 | 4 | 3 | 3 | 3
17 |  |  |  |  |  |  |  |  |  | 0 | CCCN(CCC)c1ccc2c(N(CCC)CCC)c(C#N)c3nc4ccccc4n3c2c1 | 21 | 21 | 29 | 29 | 14 | 14 | 
18 |  |  |  |  |  |  |  |  |  | 0.5 | N#Cc1c(N2CCOCC2)c2ccc(N3CCOCC3)cc2n2c1nc1ccccc12 | 9 | 8.99 | 18 | 18 | 11 | 11 | 
19 |  |  |  |  |  |  |  |  |  | 1.2 | CNc1ccc2c(NC)c(C#N)c3nc4ccccc4n3c2c1 | 2 | 2 | ≥ 100 | 100 | 7 | 7 | 
20 |  |  |  |  |  |  |  |  |  |  | CN1CCN(c2c(C#N)c3nc4ccccc4n3c3ccccc23)CC1 | 3 | 3 | 4 | 4 | 3 | 3 | 
21 |  |  |  |  |  |  |  |  |  |  | CN1CCN(c2ccc3cc(C#N)c4nc5ccccc5n4c3c2)CC1 | 2 | 2 | 1 | 1 | 0.6 | 0.6 | 0.5
22 |  |  |  |  |  |  |  |  |  |  | CN1CCN(c2ccc3c(N4CCN(C)CC4)c(C#N)c4nc5ccccc5n4c3c2)CC1 | 3 to 4 | 3 | 3 to 4 | 4 | 2 | 2 | 
23 |  |  |  |  |  |  |  |  |  |  | CCCCCN(CCCCC)c1ccc2c(N(CCCCC)CCCCC)c(C#N)c3nc4ccccc4n3c2c1 | > 100 | > 100 | > 100 | 500 | > 100 | > 100 | 
24 |  |  |  |  |  |  |  |  |  |  | COc1cccc2c1C(=O)c1c(O)c3c(c(O)c1C2=O)C[C@@](O)(C(=O)CO)C[C@@H]3O[C@H]1C[C@H](N)[C@H](O)[C@H](C)O1 [DOXORUBICIN] |  |  | 0.03 |  |  |  | 0.01
25 |  |  |  |  |  |  |  |  |  |  | CCCCCCNc1ccc2c(NCCCCCC)c(C#N)c3nc4ccccc4n3c2c1 | > 100 | > 100 | > 100 | 500 | > 100 | > 100 | 
26 |  |  |  |  |  |  |  |  |  |  | CCCCCCNc1c(C#N)c2nc3ccccc3n2c2ccccc12 | 3 | 3 | 2 | 2 | 4 | 4 | 
27 |  |  |  |  |  |  |  |  |  | 0 | CC1CN(c2ccc3cc(C#N)c4nc5ccccc5n4c3c2)CC(C)N1 (stereo unspecified) | 0.6 | 0.6 | 0.5 | 0.5 | 0.3 | 0.3 | 0.2

Reference: ChEMBL document CHEMBL3865821, “Amino substituted benzimidazo[1,2-a]quinolines: Antiproliferative potency, 3D QSAR study and DNA binding properties” (Eur J Med Chem, 2016)
